Experimental data as given in ChEMBL document CHEMBL1138808, “Synthesis and anticancer activity of simplified indenoisoquinoline topoisomerase I inhibitors lacking substituents on the aromatic rings” (2004).
Calls of active or inactive are those of the source. No cut-off for these calls is given here.

Key:
SN12C = assay: Growth inhibitory activity against human renal SN12C cell line; format: functional
Summary of the method: (§1)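 Growth inhibition in human cancer cell culture. GI50 is the concentration giving 50% growth inhibition. Compounds were tested at concentrations up to […].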

MDA-MB-435 = assay: Growth inhibitory activity against human breast MDA-MB-435 cell line; format: functional; summary of the method: as §1
[1] = Growth inhibitory activity against human CNSSF-539 cell line; format: functional; summary of the method: as §1
UACC-62 = assay: Growth inhibitory activity against human melanoma UACC-62 cell line; format: functional; summary of the method: as §1
OVCAR-3 = assay: Growth inhibitory activity against human ovarian OVCAR-3 cell line; format: functional; summary of the method: as §1
DU-145 = assay: Growth inhibitory activity against human prostate DU-145 cell line; format: functional; summary of the method: as §1
[2] = target: T1, DNA topoisomerase 1 (Homo sapiens) (UniProt P11387); assay: Induction of topoisomerase I mediated DNA cleavage; Activity similar to 1 uM camptothecin; weak activity
T1 sequence (whole entry): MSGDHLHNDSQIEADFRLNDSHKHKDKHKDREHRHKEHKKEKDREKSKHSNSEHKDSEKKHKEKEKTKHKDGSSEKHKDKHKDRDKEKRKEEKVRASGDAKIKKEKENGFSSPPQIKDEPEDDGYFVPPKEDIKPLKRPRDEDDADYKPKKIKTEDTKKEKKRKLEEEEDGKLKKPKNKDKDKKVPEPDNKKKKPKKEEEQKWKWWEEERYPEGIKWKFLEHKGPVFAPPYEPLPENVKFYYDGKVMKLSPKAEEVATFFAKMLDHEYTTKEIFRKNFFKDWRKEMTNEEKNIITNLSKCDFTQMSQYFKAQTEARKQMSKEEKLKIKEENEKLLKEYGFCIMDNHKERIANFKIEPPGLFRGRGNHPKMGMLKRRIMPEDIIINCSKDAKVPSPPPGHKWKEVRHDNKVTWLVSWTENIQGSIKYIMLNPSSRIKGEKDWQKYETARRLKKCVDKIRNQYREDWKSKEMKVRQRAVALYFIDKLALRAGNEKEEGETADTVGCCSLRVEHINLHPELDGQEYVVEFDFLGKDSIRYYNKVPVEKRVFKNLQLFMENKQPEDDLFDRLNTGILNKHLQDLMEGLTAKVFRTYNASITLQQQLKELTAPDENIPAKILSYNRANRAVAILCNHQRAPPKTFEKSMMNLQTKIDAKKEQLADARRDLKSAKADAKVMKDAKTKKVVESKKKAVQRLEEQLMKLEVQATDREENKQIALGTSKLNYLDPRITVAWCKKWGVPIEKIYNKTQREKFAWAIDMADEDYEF

HOP-62 = assay: Growth inhibitory activity against human lung HOP-62 cell line; format: functional; summary of the method: as §1
[3] = test system: Panel (Carcinoma cell lines); assay: Mean graph mid point for growth inhibition of human cancer cell lines; format: functional; design: unit not given here
Summary of the method: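 Mean graph midpoint of growth inhibition, taken across all human cancer cell lines successfully tested. Compounds were tested at concentrations up to […], and GI50 is the concentration giving 50% growth inhibition.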

HCT-116 = assay: Growth inhibitory activity against human colon HCT116 cell line; format: functional; summary of the method: as §1
[4] = target: T1, DNA topoisomerase 1 (Homo sapiens); assay: Induction of topoisomerase I mediated DNA cleavage; Greater activity than parent compound 1
[5] = target: T1, DNA topoisomerase 1 (Homo sapiens); assay: Induction of topoisomerase I mediated DNA cleavage; greater activity than parent compound 1
[6] = target: T1, DNA topoisomerase 1 (Homo sapiens); assay: Induction of topoisomerase I mediated DNA cleavage; Activity similar to parent compound 1
[7] = target: T1, DNA topoisomerase 1 (Homo sapiens); assay: Induction of topoisomerase I mediated DNA cleavage; weak activity

Structure (SMILES) | GI50 (SN12C) [µM] | GI50 (MDA-MB-435) [µM] | GI50 [1] [µM] | GI50 (UACC-62) [µM] | GI50 (OVCAR-3) [µM] | GI50 (DU-145) [µM] | DNA cleavage [2] | GI50 (HOP-62) [µM] | Mean graph mid point [3] | GI50 (HCT-116) [µM] | DNA cleavage [4] | DNA cleavage [5] | DNA cleavage [6] | DNA cleavage [7]
CCn1c2c(c3cc(OC)c(OC)cc3c1=O)C(=O)c1cc3c(cc1-2)OCO3 | 3.6 | 2.6 | 2 | 2.1 | 3 | 2.3 | +/- | 2.2 | 2.4 | 2.6 | – | – | – | –
CC[C@@]1(O)C(=O)OCc2c1cc1n(c2=O)Cc2cc3ccccc3nc2-1 [CAMPTOTHECIN] | – | – | 0.01 | – | – | – | – | – | 0.04 | – | Active | – | – | –
O=C1c2ccccc2-c2c1c1ccccc1c(=O)n2CCN1CCOCC1 | 93.3 | > 100 | 85.1 | 29.5 | 81.3 | > 100 | – | > 100 | 67.6 | 36.3 | Greater activity than compound 1 | – | – | –
Cl.NCCCn1c2c(c3ccccc3c1=O)C(=O)c1ccccc1-2 | 0.16 | 0.78 | 0.25 | 0.26 | 1.38 | 0.22 | – | 0.2 | 0.32 | 0.18 | – | greater activity than compound 1 | – | –
N=C(N)NCCCn1c2c(c3ccccc3c1=O)C(=O)c1ccccc1-2.O=C(O)C(F)(F)F | 0.23 | 25.7 | 0.37 | 11 | 18.2 | 7.59 | – | 0.69 | 9.77 | 22.4 | Greater activity than compound 1 | – | – | –
Cl.NCCCCn1c2c(c3ccccc3c1=O)C(=O)c1ccccc1-2 | 0.04 | 0.84 | 0.1 | 0.05 | 0.52 | 0.01 | – | 0.08 | 0.16 | 0.1 | – | greater activity than compound 1 | – | –
O=C1c2ccccc2-c2c1c1ccccc1c(=O)n2CCO | – | – | 12.2 | – | – | – | – | – | – | – | – | – | Activity similar to parent compound 1 | –
Cl.NCCCn1c2c(c3ccccc3c1=O)C(=O)c1cc3c(cc1-2)OCO3 | 0.19 | 1.82 | 0.43 | 0.18 | 1.45 | 0.06 | – | 0.28 | 0.25 | 0.68 | – | – | – | Weak activity
CCCn1c2c(c3ccccc3c1=O)C(=O)c1cc3c(cc1-2)OCO3 | > 100 | > 100 | > 100 | > 100 | 20.9 | > 100 | – | > 100 | 66.1 | 30.2 | – | – | Activity similar to parent compound 1 | –
O=C1c2ccccc2-c2c1c1ccccc1c(=O)n2CCNCCO | 0.95 | 2.56 | 1.65 | 1.42 | 3.85 | 1.28 | – | 1.62 | 1.9 | 1.12 | – | – | – | Weak activity
COc1cc2c(cc1OC)-c1c(c3ccccc3c(=O)n1CCCN)C2=O.Cl | – | – | 2.93 | – | – | – | – | – | 0.62 | – | – | – | Activity similar to parent compound 1 | –
COc1cc2c3c(n(CCCN(C)C)c(=O)c2cc1OC)-c1cc2c(cc1C3=O)OCO2 | 0.9 | 0.65 | 0.19 | 0.54 | 1.4 | 0.14 | – | 0.018 | 0.35 | 0.12 | Greater activity than compound 1 | – | – | –
